The values that follow come from article PMC8813707 (Clinical Pharmacokinetics, 2021).

Where two headings read alike, the source gives them in different places.

A word on the Cmax: it is the peak of the concentration-time curve. As a reminder, the Tmax is the time from dosing to the highest level. One may read the CL/F as the apparent clearance, not corrected for the fraction that reaches the circulation. Broadly, the Vd/F is the apparent distribution volume after extravascular dosing. The half-life is how long it takes for the measured level to halve.

Data set [1] can be described thus: Vosoritide plasma pharmacokinetics, phase II study. Type of data set: in vivo, human. The method in brief: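 Phase II, daily s.c. doses 2.5–30 µg/kg. Plasma measured by validated ELISA: murine monoclonal anti-drug IgG capture, rabbit polyclonal anti-CNP IgG detection. Full sampling on days 1, 10, 29, 85 and 183, predose and 5–180 min postdose. Non-compartmental analysis used linear-up/log-down trapezoids. Below-LLOQ values before Tmax set to zero; those after Tmax censored.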

Another data set relates to NPR-B. The data set can be described thus: Vosoritide-neutralizing antibodies. Type of data set: cell-based, human. Particulars: phase III, all time points tested. The method, boiled down:
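Run only on confirmed TAb-positive sera. Frozen NIH/3T3 cells cultured overnight (DMEM high glucose + 10% FBS, 37°C, 5% CO2). Cells stimulated with 5 ng/mL drug in diluted serum; cellular cGMP read by ELISA, where signal is inverse to cGMP. Screening cut point: upper 95th percentile of pretreatment sera. Positives confirmed by immunodepletion on drug-conjugated magnetic beads. LOD 227 ng/mL.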

A short description of data set [2]: Vosoritide plasma pharmacokinetics, phase III study. The data set is classed as in vivo, human. The method in brief:
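Phase III, 15 µg/kg s.c. once daily. Full plasma sampling at day 1, week 26 and week 52: predose and 5, 15, 30, 45, 60, 90 and 120 min. Sparse sampling at weeks 13 and 39. Parameters from non-compartmental analysis with linear-up/log-down trapezoids. Effects of sex, body weight, age, race and anti-drug antibodies on exposure were evaluated.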

The subject of data set [3] is patients with achondroplasia. Type of data set: in vivo, human. Particulars: phase II, initial 6 months, visit-matched; the single patient with high exposure.
Data set [4] has as its system total anti-vosoritide antibody (TAb). The data set can be described thus: Total anti-vosoritide antibodies. Particulars: phase III; p > 0.8 for difference in estimated mean Cmax and AUC0-∞ by TAb status, t-test. Type of data set: in vivo, human.
Data set [5] addresses urine cGMP (activity through the target receptor NPR-B). The data set can be described thus: Urine cGMP normalized to creatinine. Type of data set: in vivo, human. The method, boiled down:
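Urine collected predose and 1, 2 and 4 h postdose. Phase II: initial 6 months plus months 12, 18 and 24. Phase III: days 1–3 and weeks 6, 26 and 52. cGMP measured (LLOQ 138 pmol/mL neat urine) and normalised to creatinine. Maximum postdose increase is taken over the same-visit predose value; negative if predose is maximal. Fitted against visit-matched Cmax/AUC (non-estimable set to zero): sigmoid Emax (phase II) or Emax with h=1 (phase III).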

Data set [6] has as its system patients with achondroplasia. To be noted: phase II, children with achondroplasia, daily dose of 15 µg/kg, up to 42 months; cited from earlier work.
Data set [7] deals with patients with achondroplasia. The data set can be described thus: Change from baseline in annualized growth velocity. The data set is classed as in vivo, human. The method in brief:
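Phase II: once-daily subcutaneous dosing at 2.5–30 µg/kg. Change in AGV from baseline to day 183 fitted by sigmoid Emax (E0, Emax, EC50, Hill h) against individual mean Cmax or AUC0-t, each averaged per patient over all PK visit days. Phase III (15 µg/kg) exposure–AGV also analysed. Estimates given with 95% CIs.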

For data set [8], the system named is collagen type X marker (CXM). The data set can be described thus: Serum collagen type X marker. Type of data set: in vivo, human. The method in brief: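 Serum CXM measured by electrochemiluminescence sandwich assay. Streptavidin plates were blocked, then coated with biotinylated anti-collagen X NC1 SOMAmer capture. Standard was recombinant human collagen X NC1; sera diluted 1:100. Detection used ruthenium-labelled mouse mAb. Values read from a 4PL curve (1/Y² weighting); LOD 914 pg/mL neat serum. Individual mean CXM (day 10–183, phase II) fitted by sigmoid Emax versus individual mean Cmax or AUC0-t.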

The conditions of data set [9]: endogenous CNP in humans; cited from earlier work.
The mark [10] stands for this setting: phase II, the single patient with high individual mean exposure.

For the molecule `CC[C@H](C)[C@@H]1NC(=O)[C@H](CCCNC(=N)N)NC(=O)[C@H](CC(=O)O)NC(=O)[C@H](CC(C)C)NC(=O)[C@H](CCCCN)NC(=O)[C@H](CC(C)C)NC(=O)CNC(=O)[C@H](Cc2ccccc2)NC(=O)[C@@H](NC(=O)CNC(=O)[C@H](CCCCN)NC(=O)[C@H](CO)NC(=O)[C@H](CC(C)C)NC(=O)CNC(=O)[C@H](CCCCN)NC(=O)[C@H](CCCCN)NC(=O)[C@H](CC(N)=O)NC(=O)[C@H](C)NC(=O)CNC(=O)[C@H](CCCCN)NC(=O)[C@H](Cc2ccc(O)cc2)NC(=O)[C@H](CCCCN)NC(=O)[C@H](CCCNC(=N)N)NC(=O)[C@H](C)NC(=O)[C@H](CC(N)=O)NC(=O)[C@@H]2CCCN2C(=O)[C@H](Cc2c[nH]cn2)NC(=O)[C@H](CCC(=O)O)NC(=O)[C@H](CCC(N)=O)NC(=O)CNC(=O)[C@@H]2CCCN2)CSSC[C@@H](C(=O)O)NC(=O)CNC(=O)[C@H](CC(C)C)NC(=O)CNC(=O)[C@H](CO)NC(=O)[C@H](CCSC)NC(=O)[C@H](CO)NC(=O)CNC1=O` [vosoritide], the “increase in vosoritide exposure with dose” value in data set [1] (doses from 2.5 to 30 μg/kg) is listed as “greater than proportional”. Moreover, in data set [1] (human, plasma, sc, 2.5 ug/kg), the peak level (Cmax) was 0.549 ng/mL and the Tmax was 5 min. Moreover, in data set [1] (human, plasma, sc, 7.5 ug/kg), the peak level (Cmax) was 1.36 ng/mL and the time of peak concentration (Tmax) is 13.7 min. For the same molecule, in data set [1] (human, plasma, sc, 15 ug/kg), the apparent clearance (CL/F) came out at 83.7 mL/min/kg, the Cmax is 4.75 ng/mL, the Tmax was 15.8 min and the Vd/F was 2.56 L/kg. This molecule gave a half-life in [1] (human, plasma, sc, 15 ug/kg) of 24.4 min. In data set [1] (human, plasma, sc, 30 ug/kg), this molecule showed a Cmax of 16.8 ng/mL. The maximum concentration (Cmax) at one visit of one patient in data set [1] (phase II, single patient with high exposure, left out of the figure) is 839 ng/mL. Further, the “NAb status of TAb-positive patients” value in the data set on NPR-B was “negative”. In [2], the “impact of sex on plasma Cmax or AUC0-60min” value is listed as “no apparent impact”. Further, the “accumulation with once-daily dosing” value in data set [2] (15 µg/kg s.c. once daily, 52 weeks) is on record as “No evidence of accumulation”. The same molecule came in with a Vz/F in data set [2] (15 µg/kg s.c. once daily, Week 52, plasma ECLA, NCA, mean) of 2.91 L/kg. Further, the “relationship of plasma AUC0-60min with body weight and age” value in data set [2] (linear regression, p < 0.001) is recorded as “positively correlated”. Also, in data set [3], the “maximum decrease in DBP of one patient” value is −2 mmHg, the “maximum decrease in SBP of one patient” value is −7 mmHg and the “maximum increase in HR of one patient” value was determined as 39 bpm. Besides, the “impact of serum TAb on plasma exposure of vosoritide (Cmax and AUC0-∞)” value in data set [4] is recorded as “no apparent impact”. In data set [5] (Emax model (h = 1) vs visit-matched AUC0-60min, phase III, 15 µg/kg, MPE), the “EC50 (AUC0-60min producing half maximal effect on cGMP/Cr)” value amounted to 479000 pg·min/mL. Also, the “Emax, maximum postdose increase in urine cGMP/Cr” value in data set [5] (Emax model (h = 1) vs visit-matched Cmax, phase III, 15 µg/kg, MPE (95% CI)) was 18,160 (13,800–22,600) pmol/mg Cr. The “maximum change from pre-dose cGMP/Cr of one patient” value in [5] (phase II, initial 6 months, visit-matched, the single patient with high exposure) was 8190 pmol/mg Cr. Moreover, the “EC50 (AUC0-t producing half maximal effect on cGMP/Cr)” value in data set [5] (sigmoid Emax model vs visit-matched AUC0-t, initial 6 months of phase II, MPE) came to 222000 pg·min/mL. Also, the “sustained mean increase in annualized growth velocity (AGV) above baseline” value in data set [6] is 1.55 cm/year. In addition, the “correlation between plasma exposure and change in AGV” value in [7] (phase II, 24 months of daily dosing, 15 and 30 µg/kg, linear regression, p = 0.34 for Cmax, p = 0.50 for AUC0-60min) is on record as “no significant correlation”. In data set [7] (setting [10]), the “change in annualized growth velocity from baseline to day 183 of one patient” value was found to be 3.56 cm/year. Also, the “relationship between exposure and changes in AGV” value in data set [7] (phase III, 15 µg/kg, baseline to week 52, linear regression, p = 0.52 for Cmax, p = 0.54 for AUC0-60min) is “lack of relationship”. In [7] (sigmoid Emax model vs individual mean AUC0-t, baseline to day 183, phase II, MPE), the “EC50 (AUC0-t producing half maximal effect), change in AGV” value is reported as 20,500 pg-min/mL. Also, the “correlation between plasma exposure and mean CXM concentration” value in data set [8] (phase II, 24 months of daily dosing, 15 and 30 µg/kg, linear regression, p = 0.98 for Cmax, p = 0.99 for AUC0-60min) is on record as “no significant correlation”. Also, the “mean CXM from day 10 to day 183 of one patient” value in [8] (setting [10]) was 12,200 pg/mL. The “relationship between exposure and mean CXM concentrations” value in data set [8] (phase III, 15 µg/kg, week 13 to week 52, linear regression, p = 0.74 for Cmax, p = 0.58 for AUC0-60min) is “lack of relationship”. For the same molecule, the “EC50 (AUC0-t producing half maximal effect on CXM)” value in data set [8] (sigmoid Emax model vs individual mean AUC0-t, day 10 to day 183, phase II, MPE) was 51700 pg·min/mL.
Consider C-type natriuretic peptide [CNP], for which, in data set [9], the half-life was 2.6 min.
